ERb coact inh: ER-beta (human) coactivator binding inhibition | TR-FRET ER-beta LBD / SRC1-Cy5 peptide binding; receptor agonist-loaded with 1 µM estradiol | inhibition, % at 25.6 µM | hit rate 1.3% among 86,000 | AID 633;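 active means compounds whose percent inhibition of the receptor-coactivator binding signal exceeds about 50% in the single-dose screen, limit read from the data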;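 further: 0% = receptor plus peptide wells without compound and 100% = peptide-only wells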
Target sequence (Q92731 whole entry, looked up, the tested form may be a part): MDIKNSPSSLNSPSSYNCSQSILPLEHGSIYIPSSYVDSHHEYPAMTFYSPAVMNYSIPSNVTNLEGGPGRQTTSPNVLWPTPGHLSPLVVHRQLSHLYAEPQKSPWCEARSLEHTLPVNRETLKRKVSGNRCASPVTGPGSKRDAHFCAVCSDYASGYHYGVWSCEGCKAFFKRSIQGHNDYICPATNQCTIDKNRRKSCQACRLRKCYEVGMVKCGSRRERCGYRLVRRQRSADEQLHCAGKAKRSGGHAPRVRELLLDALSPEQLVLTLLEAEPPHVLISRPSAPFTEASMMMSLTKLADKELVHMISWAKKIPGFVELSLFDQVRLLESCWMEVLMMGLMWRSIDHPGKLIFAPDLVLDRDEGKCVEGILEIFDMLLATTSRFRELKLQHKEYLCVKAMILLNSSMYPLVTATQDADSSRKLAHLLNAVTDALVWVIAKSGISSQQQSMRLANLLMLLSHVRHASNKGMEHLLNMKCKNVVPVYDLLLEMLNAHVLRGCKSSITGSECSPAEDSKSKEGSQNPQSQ
H69AR growth 86K: growth inhibitors of human H69AR lung tumor cells. H69AR lung tumor viability, ATP luminescence, 72 h; stronger effect = lower value. viability, % at 10 µM. hit rate 6% among 85,000. AID 598;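 active means viability at or below 40%; inactive means viability above 40%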;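 further: multidrug resistant small cell line overexpressing MRP-1 efflux transporter; 100% = mean luminescence of untreated control wells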
HUVEC prolif 384: inhibitors of human endothelial cell proliferation | hit rate 1.1% among 86,000 | AID 648 | viability, % at 10 µM (by protocol) | HUVEC proliferation, CellTiter-Glo luminescence, 72 h; stronger effect = lower value;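 active means viability at or below 30%; inactive means viability above 30%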;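 further: 100% = median luminescence of DMSO-only cell control wells on each plate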
ERa SRC1 inh: ER-alpha (human) coactivator binding inhibition. P03372. hit rate 1.7% among 86,000. AID 629. inhibition, % at 25.6 µM. TR-FRET ER-alpha LBD / SRC-1 peptide, estradiol-bound; in the data active means inhibition above about 50%;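 further: 0% = receptor plus peptide control and 100% = peptide only without receptor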
Lung fibro prol: blocks proliferation of human lung fibroblasts; LL 47 human lung fibroblast viability, ATP luminescence; stronger effect = lower value; viability, % at 10 µM; hit rate 1.1% among 85,000; AID 719;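 active means viability at or below 50% in the single dose screen; inactive means viability above 50%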;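 further: compound exposure lasted 72 h before the ATP readout; 100% = median luminescence of untreated cell-only wells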
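Material: human lung fibroblast line LL 47, low passage; Evaluation: viability percentage against median untreated-cell control; Buffer or medium: 15% FBS in IMEM; Incubation: 72 h compound exposure at 37 °C after overnight plating; Dosing: 0.1% DMSO in all compound wells; Measured by: CellTiter-Glo luminescence.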
ERa coact pot: enhances coactivator binding to human estrogen receptor alpha. coactivator binding (% of control), % at 25.6 µM. TR-FRET ERalpha-LBD/SRC-Cy5 coactivator binding, 2 h; 100 = basal binding, no effect. hit rate 1.3% among 86,000. AID 639. P03372; in the data active means activity above about 200%;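 further: binding measured in presence of low estradiol as agonist stimulus; 0% = peptide alone without receptor and 100% = receptor with peptide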
* hit, by the source's call; . = no result shown; [ ] = dose if it differs, or a comment. Only some compounds are listed: those with a hit (about 9.2% of all), similar ones and a draw of the others.

SMILES	ERb coact inh	H69AR growth 86K	HUVEC prolif 384	ERa SRC1 inh	Lung fibro prol	ERa coact pot
Cn1c(=O)c2c(SCc3cccc(C(F)(F)F)c3)nc(-c3ccco3)nc2n(C)c1=O	1.9	100.8	20.2*	-5.2	47.8*	131.4
COCCn1nnnc1C(c1ccc(Cl)cc1)N1CCSCC1 (configuration not stated)	-5.7	90.6	93.0	-7.7	106.9	125.0
COc1ccccc1N1CCN(S(=O)(=O)c2ccc(Cl)s2)CC1	-0.8	85.1	102.0	10.3	98.4	104.7
COc1cccc2[nH]c3c(N4CCN(Cc5ccc6c(c5)OCO6)CC4)ncnc3c12	2.5	39.8*	61.1	3.8	96.7	94.6
COc1ccc(N2CCN(CCCNC(=O)c3cc4sccc4n3C)CC2)cc1	1.2	30.4*	85.9	-7.5	93.3	107.9
COc1ccc(OC)c(-n2nnnc2SCC(=O)O)c1	-0.2	105.4	97.7	-1.0	92.7	104.3
CN1CCN(C(=O)C(Cc2ccccc2)NS(=O)(=O)c2ccc3c(c2)CCC(=O)N3)CC1 (configuration not stated)	-3.4	94.4	94.5	-6.2	98.1	119.2
CC1CCCC(C)N1CCNC(=O)C1CCN(S(=O)(=O)N2CCCCC2)CC1 (configuration not stated)	-12.1	106.8	96.3	0.6	100.5	112.3
CC(C)(C)c1cc(NC(=O)c2cccnc2)no1	20.4	105.6	95.5	22.0	98.3	110.0
Cc1nc2sccn2c1-c1nc(-c2cc3ccccc3o2)cs1	27.6	85.0	101.2	61.5*	99.0	89.9
CC(C)n1c(SCC(=O)Nc2nc3ccccc3s2)nc2c1c(=O)n(C)c(=O)n2C	-5.6	29.1*	68.8	0.7	95.6	134.1
CCOC(=O)Nc1oc2ccccc2c(=O)c1C	-2.6	95.1	86.2	-1.9	92.6	103.5
Cc1nc(N2CCN(Cc3ccc4c(c3)OCO4)CC2)c2oc3ccccc3c2n1	-5.6	23.0*	77.1	-9.3	69.3	77.8
COc1ccccc1CN(Cc1nc2ccccc2c(=O)[nH]1)S(=O)(=O)c1ccc(C)cc1	17.0	105.4	85.3	-3.6	103.4	99.2
COc1cccc(-c2nc(CS(=O)(=O)CC(=O)Nc3c(C)cccc3C)c(C)o2)c1	12.9	14.2*	78.9	16.5	92.3	183.5
CCC(C)c1ccc2oc(-c3ccc(NC(=O)Cn4cnc5c(=O)n(C)c(=O)n(C)c54)cc3)nc2c1 (configuration not stated)	42.7	24.8*	42.2	71.8*[fluorescence artefact?]	34.1*	99.2
COC(=O)c1ccc(Cl)c(NC(=O)NC2CCCCC2)c1	26.6	29.2*	86.7	43.7	102.0	244.2*[fluorescence artefact?]
O=C(NCCCN1CCN(c2cccc(Cl)c2)CC1)c1nc(-c2ccncc2)no1	10.2	78.2	95.2	-7.1	101.0	76.8
CCn1cc(S(=O)(=O)CC(=O)N2CCc3ccccc32)c2ccccc21	-3.0	91.4	90.2	4.4	90.3	117.5
CCOC(=O)c1nc(S(C)(=O)=O)ncc1Cl	-0.6	1.6*	77.8	1.5	65.4	141.9
O=S(=O)(/N=C/c1c(O)ccc2ccccc12)c1cccs1	6.5	86.1	97.3	6.8	89.6	79.5
CCc1ccc(Nc2cc(=O)n(C3CCCCC3)c(=O)[nH]2)cc1	-26.3	15.8*	68.6	-19.6	85.1	105.0
Cc1ccc(C)c(Cn2c(=O)n(CCC(=O)NCc3ccco3)c(=O)c3sccc32)c1	-3.8	78.0	94.3	20.5	91.2	204.6*
O=C(Nc1ccccc1C(=O)N1CCOCC1)C1CCCO1 (configuration not stated)	-5.0	106.8	91.0	-6.7	95.1	88.8
O=S(=O)(c1ccccc1)n1ccc2ccccc21	-6.9	89.4	93.0	-6.3	90.7	89.0
SMILES	ERb coact inh	H69AR growth 86K	HUVEC prolif 384	ERa SRC1 inh	Lung fibro prol	ERa coact pot
Cc1ccc2c(C)ccc(O)c2n1	4.2	29.4*	17.1*	-4.8	88.5	97.7
COc1ccc(-c2cc3nc(-c4ccccc4)cc(N4CCC5(CC4)OCCO5)n3n2)cc1	21.2	99.9	92.2	-7.2	100.4	267.1*[fluorescence artefact?]
Cc1ccccc1Cn1ccc(NC(=O)c2cnn3c(C(F)(F)F)cc(-c4ccco4)nc23)n1	8.1	34.0*	75.1	11.9	100.4	101.4
CN1CC=C2C(C#N)=C(N)C(C#N)(C#N)[C@H](c3cccs3)[C@H]2C1	-3.9	34.9*	90.5	-2.0	84.9	92.4
CCOc1ccccc1-n1c(CN2CCN(C(=O)c3ccco3)CC2)nc2ccccc2c1=O	-28.1	62.7	51.8	-30.8	14.6*	110.4
Nc1c(C(=O)NCC2CCCO2)c2nc3ccccc3nc2n1/N=C/c1ccncc1 (configuration not stated)	0.1	74.6	74.2	-22.2	107.2	313.7*[fluorescence artefact?]
COc1ccc2nc(SCc3cccnc3)c(C#N)cc2c1	0.6	84.0	81.1	1.8	88.4	202.0*[fluorescence artefact?]
Cc1cc(N2CCCC2=O)cc(C)c1S(=O)(=O)NCCOc1ccc(C(C)(C)C)cc1	-5.6	33.0*	79.4	21.0	95.5	89.3
CCCCN(C)C(=O)c1c[nH]c2ccc(S(=O)(=O)N3CCOCC3)cc2c1=O	-7.3	101.9	110.0	-5.5	94.9	122.9
CC(=O)Nc1sc(NC(=O)c2ccc(C)cc2)nc1-c1cccs1	-10.8	76.4	79.1	-38.9	91.0	114.2
O=C(Cn1cnc2c(nnn2Cc2ccc(F)cc2)c1=O)NCc1ccco1	21.1	98.7	94.6	32.4	103.8	76.1
Cc1ccc(C(c2sc3nc(C)nn3c2O)N2CCN(c3ccccc3F)CC2)cc1 (configuration not stated)	72.0*[fluorescence artefact?]	102.4	102.8	-1.6	102.2	107.2
CCOc1[nH]c(/N=C/c2ccco2)c(C#N)c1C#N	59.7*	63.6	84.0	34.7	95.8	71.6
Cc1ccnc(Nc2nc(-c3c(C)nc4sccn34)cs2)c1	-2.7	64.1	64.9	41.1	94.4	90.0
C=C(C)CNC(=S)NNC(=O)c1ccco1	-3.4	104.3	93.1	-5.2	96.0	100.5
c1ccc(-c2nc3nonc3nc2-c2ccccc2)cc1	-5.9	1.9*	52.4	0.6	16.8*	118.4
Cc1cc(N)n2ncc(-c3cccc(Br)c3)c2n1	-3.5	26.4*	46.3	3.6	65.9	70.0
CC(C)C[C@H](NC(=O)OC(C)(C)C)c1nnc(SCC(=O)Nc2ccc(Br)cc2)o1	2.6	94.2	96.2	-1.7	95.7	127.2
CSc1nc(-c2ccco2)nn1C(=O)c1ccc(Cl)cc1	0.2	100.9	103.6	-3.7	94.5	104.7
COc1ccc2nc3oc(C(=O)Nc4ccc(OC)c(OC)c4)cc3cc2c1	41.4	77.3	105.6	63.0*[fluorescence artefact?]	96.6	108.3
COc1ccc(N(CC(=O)Nc2cc(Cl)ccc2OC)S(=O)(=O)c2c(C)noc2C)cc1	-10.0	24.1*	42.0	3.0	48.5*	91.4

Source: PubChem
